Tests used:
Assay type in all cases: functional
Plasmodium berghei [1] = assay: Antimalarial activity in primary screen
Plasmodium berghei [2] = assay: Change in mean survival time of Plasmodium berghei infected mice (Mus musculus) on 1.25 mg/kg subcutaneous dose
Plasmodium berghei [3] = assay: Difference in mean survival time of Plasmodium berghei infected mice (Mus musculus) after 10 mg/kg subcutaneous dose
Plasmodium berghei [4] = assay: Change in mean survival time for control (average 6.2 days) versus treated mice (Mus musculus) after 160 mg/kg subcutaneous dose
Plasmodium berghei [5] = assay: Change in mean survival time of Plasmodium berghei infected mice (Mus musculus) after […] subcutaneous dose
Plasmodium berghei [6] = assay: Change in mean survival time for control (average 6.2 days) versus treated mice (Mus musculus) after 20 mg/kg subcutaneous dose
Plasmodium berghei [7] = assay: Change in mean survival time for control (average 6.2 days) versus treated mice (Mus musculus) after 40 mg/kg subcutaneous dose
Plasmodium berghei [8] = assay: Change in mean survival time of Plasmodium berghei infected mice (Mus musculus) after 5 mg/kg subcutaneous dose
Plasmodium berghei [9] = assay: Change in mean survival time in control (average 6.2 days) versus treated mice (Mus musculus) after 80 mg/kg subcutaneous dose
Plasmodium berghei [10] = assay: Antimalarial activity as 60-day survivors in Plasmodium berghei infected mice (Mus musculus) after single 160mg/kg subcutaneous dose 72 hr post infection
Outline: (§1)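 Mice were infected with a normal drug-sensitive Plasmodium berghei strain. At 72 h postinfection each received one subcutaneous dose of compound dissolved or suspended in peanut oil, in five-mouse groups per dose. The read-out was the number of mice alive at 60 days postinfection, which were scored as cured.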

Plasmodium berghei [11] = assay: Antimalarial activity as 60-day survivors in infected mice (Mus musculus) after single 320mg/kg subcutaneous dose 72 hr post infection; outline: as §1
Mus musculus [12] = assay: Antimalarial activity, administered as a single subcutaneous dose of 40 mg/kg, 72 hrs post infection measured as number of mice (Mus musculus) surviving at 60 days post infection; outline: as §1
Mus musculus [13] = assay: Antimalarial activity, administered as a single subcutaneous dose of 640 mg/kg, 72 hrs post infection measured as number of mice (Mus musculus) surviving at 60 days post infection; outline: as §1
Mus musculus [14] = assay: Antimalarial activity, administered as a single subcutaneous dose of 80 mg/kg, 72 hrs post infection measured as number of mice (Mus musculus) surviving at 60 days post infection; outline: as §1
Plasmodium berghei [15] = assay: Change in mean survival time for control (average 6.2 days) versus treated mice (Mus musculus) after 320 mg/kg subcutaneous dose
Plasmodium berghei [16] = assay: (§2) Change in mean survival time for control (average 6.2 days) versus treated mice (Mus musculus) 72 hrs after […] subcutaneous dose
Plasmodium berghei [17] = assay: Antimalarial activity as 60-day survivors in infected mice (Mus musculus) after single 20 mg/kg subcutaneous dose 72hr post infection; outline: as §1
Plasmodium berghei [18] = assay: Change in mean survival time for control (average 6.2 days) versus treated mice (Mus musculus) 72 hrs after 5 mg/kg subcutaneous dose
Plasmodium berghei [19] = assay: Change in mean survival time for control (average 6.2 days) versus treated mice (Mus musculus) 72 hrs after 640 mg/kg subcutaneous dose
Plasmodium berghei [20] = assay: Change in mean survival time for control (average of 6.2 days) versus treated mice (Mus musculus) 72 hrs after 80 mg/kg subcutaneous dose
Plasmodium berghei [21] = assay: as §2; remark: listed apart in the source
Plasmodium berghei [22] = assay: Change in mean survival time for control (average 6.2 days) versus treated mice (Mus musculus) 72 hrs after 10 mg/kg subcutaneous dose
Plasmodium berghei [23] = assay: Change in mean survival time for control (average 6.2 days) versus treated mice (Mus musculus) 72 hrs after 160 mg/kg subcutaneous dose
Plasmodium berghei [24] = assay: Change in mean survival time for control (average 6.2 days) versus treated mice (Mus musculus) 72 hrs after […] subcutaneous dose
Plasmodium berghei [25] = assay: Change in mean survival time for control (average 6.2 days) versus treated mice (Mus musculus) 72 hrs after 20 mg/kg subcutaneous dose
Plasmodium berghei [26] = assay: Change in mean survival time for control (average 6.2 days) versus treated mice (Mus musculus) 72 hrs after 320 mg/kg subcutaneous dose
Plasmodium berghei [27] = assay: Difference in mean survival time in mice (Mus musculus) (control = 6.2 days) after single 40mg/kg subcutaneous dose 72hr post infection

SMILES	ED30 (Plasmodium berghei [1]) [mg/kg]	Delta MST (Plasmodium berghei [2]) [days]	Delta MST (Plasmodium berghei [3]) [days]	Delta MST (Plasmodium berghei [4])	Delta MST (Plasmodium berghei [5]) [days]	Delta MST (Plasmodium berghei [6]) [days]	Delta MST (Plasmodium berghei [7]) [days]	Delta MST (Plasmodium berghei [8]) [days]	Delta MST (Plasmodium berghei [9]) [days]	No. of mice cured (Plasmodium berghei [10])	No. of mice cured (Plasmodium berghei [11])	No. of mice cured (Mus musculus [13])	No. of mice cured (Mus musculus [14])	Delta MST (Plasmodium berghei [15]) [days]	Delta MST (Plasmodium berghei [16]) [days]	further results
CCN(CC)Cc1cc(Nc2cc[n+]([O-])c3cc(Cl)ccc23)cc(-c2ccc(Cl)c(Cl)c2)c1O	36.6	-0.1	5.9	29.1 days	-0.1	12	21.2	0.7	25.7	2	5	5	2	–	–	No. of mice cured (Mus musculus [12]): 1
CCN(CC)Cc1cc(Nc2cc[n+]([O-])c3cc(Cl)ccc23)cc(-c2cccc3ccccc23)c1O	14400	–	–	6.4 days	–	0	0.4	–	3	–	–	1	–	1.6	12.9	–
[O-][n+]1ccc(Nc2cc(CN3CCCC3)c(O)c(-c3ccc(Cl)c(Cl)c3)c2)c2ccc(Cl)cc21	–	-0.1	2.3	24.4 days	-0.1	7.9	10.7	0.7	25.4	3	5	5	2	–	–	–
CCN(CC)Cc1cc(Nc2cc[n+]([O-])c3cc(Cl)ccc23)cc(-c2ccc(F)cc2)c1O	19.7	0.5	10.5	–	2.1	14.1	21.7	5.1	23.6	5	4	–	4	8.6	15	No. of mice cured (Mus musculus [12]): 2
CCN(CC)Cc1cc(Nc2cc[n+]([O-])c3cc(Cl)ccc23)cc(-c2cc(OC)ccc2OC)c1O	2450	–	–	6 days	–	0.6	2.6	–	2	–	–	1	–	7.8	27.1	–
CCN(CC)Cc1cc(Nc2cc[n+]([O-])c3cc(Cl)ccc23)cc(-c2ccccc2)c1O	26.3	0.3	7.7	–	0.3	17.4	29.6	5.1	19.9	5	3	3	2	24.9	23.9	–
CC(C)(C)NCc1cc(Nc2cc[n+]([O-])c3cc(Cl)ccc23)cc(-c2ccc(Cl)c(Cl)c2)c1O	–	-0.3	2.9	25.9 days	-0.1	5.9	8.9	0.5	23.2	1	3	2	1	25.9	–	–
CCN(CC)Cc1cc(Nc2cc[n+]([O-])c3cc(Cl)ccc23)cc(-c2ccncc2)c1O	330	–	–	10.7 days	–	3.3	5.7	–	8.3	–	2	3	–	12.6	21.9	–
CCN(CC)Cc1cc(Nc2cc[n+]([O-])c3cc(Cl)ccc23)cc(-c2ccc(C)cc2)c1O	–	–	–	5.1 days	–	–	0.5	–	4.3	–	–	–	–	15.7	10.5	No. of mice cured (Plasmodium berghei [17]): 1.3
CCN(CC)Cc1cc(Nc2cc[n+]([O-])c3cc(Cl)ccc23)cc(-c2cccc(F)c2)c1O	33.7	-0.1	–	29.6 days	0.5	27.2	22.8	4.5	22.6	3	3	1	2	24.1	14.8	–
CCN(CC)Cc1cc(Nc2cc[n+]([O-])c3cc(Cl)ccc23)cc(-c2ccc(OC)cc2)c1O	423	0.1	1.1	7.3	-0.1	3.7	7.3	–	9.1	–	1	2	–	8.2	15	–
CCN(CC)Cc1cc(Nc2cc[n+]([O-])c3cc(Cl)ccc23)cc(-c2ccccc2OC)c1O	170	–	–	8.9 days	–	0.7	6.9	–	8.7	2	1	1	–	36.2	27.2	–
CC(C)(C)NCc1cc(Nc2ccnc3cc(Cl)ccc23)cc(-c2ccc(Cl)c(Cl)c2)c1O	–	–	–	–	–	–	–	–	–	4	3	4	4	–	–	Delta MST (Plasmodium berghei [18]): 6.1 days; Delta MST (Plasmodium berghei [19]): 16.4 days; Delta MST (Plasmodium berghei [20]): 30.4 days; Delta MST (Plasmodium berghei [21]): 0.7 days; Delta MST (Plasmodium berghei [22]): 9.7 days; Delta MST (Plasmodium berghei [23]): 13.4 days; Delta MST (Plasmodium berghei [24]): 0.1 days; Delta MST (Plasmodium berghei [25]): 10.5 days; Delta MST (Plasmodium berghei [26]): 14.4 days; Delta MST (Plasmodium berghei [27]): 27.4 days; No. of mice cured (Plasmodium berghei [17]): 1; No. of mice cured (Mus musculus [12]): 2
CCN(CC)Cc1cc(Nc2cc[n+]([O-])c3cc(Cl)ccc23)cc(-c2ccccc2C(F)(F)F)c1O	56.1	0.5	4.1	24.7 days	0.1	7.7	15.5	0.7	24.7	4	5	5	–	–	–	–
CCN(CC)Cc1cc(Nc2cc[n+]([O-])c3cc(Cl)ccc23)cc(-c2ccccn2)c1O	550	–	–	3 days	–	0.4	0	–	1	–	1	1	–	5.1	9.1	–
CCN(CC)Cc1cc(Nc2cc[n+]([O-])c3cc(Cl)ccc23)cc(-c2ccc(OC)c(OC)c2)c1O	204	–	–	11.4	–	2.4	5.4	–	5	–	3	2	–	12.4	11.1	–
CCN(CC)Cc1cc(Nc2cc[n+]([O-])c3cc(Cl)ccc23)cc(-c2ccccc2Cl)c1O	27.4	-0.2	8	33.4 days	-0.2	19.2	25.8	6.4	34.9	3	3	5	2	41.9	–	No. of mice cured (Mus musculus [12]): 1
